System: Fibroblast
Experiment: Multiplex assay against human fibroblast
Assay type: toxicity, cell-based
Outline: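 Phenotypes for tubulin, mitochondrial mass and membrane permeability are expressed as per cents of healthy-nucleus cells. Cells were stained live at seeding with Hoechst33342, BioTracker Green Microtubule Cytoskeleton Dye, MitoTracker Red and Annexin V Alexa Fluor 680, then imaged after compound addition on a CQ1 microscope at 37°C and 5% CO2. Machine-learning gating in CellPathfinder separated Hoechst high-intensity objects from normal cells, divided normal cells by nuclear state (healthy, pyknosed, fragmented) and divided pyknosed cells into mitotic or apoptotic.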

[1] = 12 h, 1 µM, compound concentration 1 uM, replicate 1
[2] = 12 h, 1 µM, compound concentration 1 uM, replicate 2
[3] = 12 h, 10 µM, compound concentration 10 uM, replicate 1
[4] = 12 h, 10 µM, compound concentration 10 uM, replicate 2
[5] = 24 h, 1 µM, compound concentration 1 uM, replicate 1
[6] = 24 h, 1 µM, compound concentration 1 uM, replicate 2
[7] = 24 h, 10 µM, compound concentration 10 uM, replicate 1
[8] = 24 h, 10 µM, compound concentration 10 uM, replicate 2
[9] = 48 h, 1 µM, compound concentration 1 uM, replicate 1
[10] = 48 h, 1 µM, compound concentration 1 uM, replicate 2
[11] = 48 h, 10 µM, compound concentration 10 uM, replicate 1
[12] = 48 h, 10 µM, compound concentration 10 uM, replicate 2

Structure (SMILES): c1cc(OCCCN2CCCCC2)ccc1CN1CCCCC1 [JNJ-5207852]
- Population Apoptotic (%) [1]: 37%
- Population Fragmented Nuclei (%) [1]: 15%
- Population Healthy Nuclei (%) [1]: 64%
- Population Hoechst High Intensity Objects (%) [1]: 1%
- Population Membrane Permeable-Phenotype (%) [1]: 0%
- Population Mitochondria Different-Phenotype (%) [1]: 2%
- Population Mitotic Cells (%) [1]: 62%
- Population Normal (%) [1]: 98%
- Population Pyknosed Nuclei (%) [1]: 20%
- Population Tubulin-Different-Phenotype (%) [1]: 26%
- Total Cell Count [1]: 181
- Population Apoptotic (%) [2]: 26%
- Population Fragmented Nuclei (%) [2]: 24%
- Population Healthy Nuclei (%) [2]: 51%
- Population Hoechst High Intensity Objects (%) [2]: 7%
- Population Membrane Permeable-Phenotype (%) [2]: 8%
- Population Mitochondria Different-Phenotype (%) [2]: 5%
- Population Mitotic Cells (%) [2]: 73%
- Population Normal (%) [2]: 92%
- Population Pyknosed Nuclei (%) [2]: 23%
- Population Tubulin-Different-Phenotype (%) [2]: 49%
- Total Cell Count [2]: 153
- Population Apoptotic (%) [3]: 50%
- Population Fragmented Nuclei (%) [3]: 22%
- Population Healthy Nuclei (%) [3]: 68%
- Population Hoechst High Intensity Objects (%) [3]: 1%
- Population Membrane Permeable-Phenotype (%) [3]: 0%
- Population Mitochondria Different-Phenotype (%) [3]: 6%
- Population Mitotic Cells (%) [3]: 50%
- Population Normal (%) [3]: 98%
- Population Pyknosed Nuclei (%) [3]: 9%
- Population Tubulin-Different-Phenotype (%) [3]: 35%
- Total Cell Count [3]: 193
- Population Apoptotic (%) [4]: 43%
- Population Fragmented Nuclei (%) [4]: 36%
- Population Healthy Nuclei (%) [4]: 42%
- Population Membrane Permeable-Phenotype (%) [4]: 12%
- Population Mitochondria Different-Phenotype (%) [4]: 10%
- Population Mitotic Cells (%) [4]: 56%
- Population Pyknosed Nuclei (%) [4]: 20%
- Population Tubulin-Different-Phenotype (%) [4]: 60%
- Total Cell Count [4]: 114
- Population Apoptotic (%) [5]: 38%
- Population Fragmented Nuclei (%) [5]: 18%
- Population Healthy Nuclei (%) [5]: 66%
- Population Hoechst High Intensity Objects (%) [5]: 2%
- Population Membrane Permeable-Phenotype (%) [5]: 0%
- Population Mitochondria Different-Phenotype (%) [5]: 2%
- Population Mitotic Cells (%) [5]: 61%
- Population Normal (%) [5]: 97%
- Population Pyknosed Nuclei (%) [5]: 15%
- Population Tubulin-Different-Phenotype (%) [5]: 23%
- Total Cell Count [5]: 176
- Population Apoptotic (%) [6]: 33%
- Population Fragmented Nuclei (%) [6]: 28%
- Population Healthy Nuclei (%) [6]: 51%
- Population Hoechst High Intensity Objects (%) [6]: 5%
- Population Membrane Permeable-Phenotype (%) [6]: 5%
- Population Mitochondria Different-Phenotype (%) [6]: 6%
- Population Mitotic Cells (%) [6]: 66%
- Population Normal (%) [6]: 95%
- Population Pyknosed Nuclei (%) [6]: 19%
- Population Tubulin-Different-Phenotype (%) [6]: 55%
- Total Cell Count [6]: 160
- Population Apoptotic (%) [7]: 60%
- Population Fragmented Nuclei (%) [7]: 24%
- Population Healthy Nuclei (%) [7]: 65%
- Population Hoechst High Intensity Objects (%) [7]: 1%
- Population Membrane Permeable-Phenotype (%) [7]: 0%
- Population Mitochondria Different-Phenotype (%) [7]: 6%
- Population Mitotic Cells (%) [7]: 40%
- Population Normal (%) [7]: 99%
- Population Pyknosed Nuclei (%) [7]: 10%
- Population Tubulin-Different-Phenotype (%) [7]: 34%
- Total Cell Count [7]: 201
- Population Apoptotic (%) [8]: 41%
- Population Fragmented Nuclei (%) [8]: 45%
- Population Healthy Nuclei (%) [8]: 38%
- Population Hoechst High Intensity Objects (%) [8]: 5%
- Population Membrane Permeable-Phenotype (%) [8]: 4%
- Population Mitochondria Different-Phenotype (%) [8]: 13%
- Population Mitotic Cells (%) [8]: 58%
- Population Normal (%) [8]: 94%
- Population Pyknosed Nuclei (%) [8]: 15%
- Population Tubulin-Different-Phenotype (%) [8]: 67%
- Total Cell Count [8]: 118
- Population Apoptotic (%) [9]: 70%
- Population Fragmented Nuclei (%) [9]: 18%
- Population Healthy Nuclei (%) [9]: 63%
- Population Hoechst High Intensity Objects (%) [9]: 2%
- Population Membrane Permeable-Phenotype (%) [9]: 0%
- Population Mitochondria Different-Phenotype (%) [9]: 2%
- Population Mitotic Cells (%) [9]: 29%
- Population Normal (%) [9]: 97%
- Population Pyknosed Nuclei (%) [9]: 17%
- Population Tubulin-Different-Phenotype (%) [9]: 23%
- Total Cell Count [9]: 184
- Population Apoptotic (%) [10]: 44%
- Population Fragmented Nuclei (%) [10]: 32%
- Population Healthy Nuclei (%) [10]: 48%
- Population Hoechst High Intensity Objects (%) [10]: 4%
- Population Membrane Permeable-Phenotype (%) [10]: 5%
- Population Mitotic Cells (%) [10]: 55%
- Population Normal (%) [10]: 95%
- Population Pyknosed Nuclei (%) [10]: 18%
- Population Tubulin-Different-Phenotype (%) [10]: 50%
- Total Cell Count [10]: 160
- Population Apoptotic (%) [11]: 55%
- Population Fragmented Nuclei (%) [11]: 19%
- Population Healthy Nuclei (%) [11]: 70%
- Population Hoechst High Intensity Objects (%) [11]: 2%
- Population Membrane Permeable-Phenotype (%) [11]: 0%
- Population Mitochondria Different-Phenotype (%) [11]: 2%
- Population Mitotic Cells (%) [11]: 44%
- Population Normal (%) [11]: 97%
- Population Pyknosed Nuclei (%) [11]: 9%
- Population Tubulin-Different-Phenotype (%) [11]: 34%
- Total Cell Count [11]: 189
- Population Apoptotic (%) [12]: 30%
- Population Fragmented Nuclei (%) [12]: 48%
- Population Healthy Nuclei (%) [12]: 41%
- Population Hoechst High Intensity Objects (%) [12]: 3%
- Population Membrane Permeable-Phenotype (%) [12]: 5%
- Population Mitochondria Different-Phenotype (%) [12]: 11%
- Population Mitotic Cells (%) [12]: 69%
- Population Normal (%) [12]: 96%
- Population Pyknosed Nuclei (%) [12]: 10%
- Population Tubulin-Different-Phenotype (%) [12]: 66%
- Total Cell Count [12]: 132
